In ChEMBL document CHEMBL4364256, “Design, synthesis and biological evaluation of antimicrobial diarylimine and -amine compounds targeting the interaction between the bacterial NusB and NusE proteins” (Eur J Med Chem, 2019):
≈ marks a conversion by molar mass, not a printed value.

Tests used:
[1] = microbe, parasite or virus in culture; conditions: Enterobacter cloacae, ATCC 13047, 20 h
Streptococcus pneumoniae = experiment: Antimicrobial activity against Streptococcus pneumoniae ATCC 49619 incubated for 20 hrs by microdilution method; format: functional; conditions: ATCC 49619, 20 h
Outline: (§1)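 Broth microdilution MIC testing done following CLSI guidelines.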

Staphylococcus aureus [2] = experiment: microbe, parasite or virus in culture; conditions: ATCC 29213, 20 h
Acinetobacter baumannii = experiment: Antimicrobial activity against Acinetobacter baumannii ATCC 19606 incubated for 20 hrs by microdilution method; format: functional; conditions: ATCC 19606 = CIP 70.34 = JCM 6841, 20 h
Outline: as §1

Staphylococcus aureus [3] = experiment: microbe, parasite or virus in culture; conditions: ATCC 25923, 20 h
Enterococcus faecium = experiment: Antimicrobial activity against Enterococcus faecium ATCC 19433 incubated for 20 hrs by microdilution method; format: functional; conditions: ATCC 19433, 20 h
Outline: as §1

Pseudomonas aeruginosa = experiment: Antimicrobial activity against Pseudomonas aeruginosa ATCC 27853 incubated for 20 hrs by microdilution method; format: functional; conditions: ATCC 27853, 20 h
Outline: as §1

Bacillus subtilis = experiment: Inhibition of N-terminal LgBiT-fused Bacillus subtilis NusB expressed in Escherichia coli BL21(DE3)pLysS interaction with C- terminal SmBiT-fused Bacillus subtilis NusE expressed in Escherichia coli BL21(DE3)pLysS at 100 uM preincubated for 10 mins followed by NusE addition and measured after 10 mins by nano-glo luciferase assay relative to control
Outline: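 NusB and NusE were mixed 1:1 at 1 µM in PBS, with compound at 100 µM. The read-out was percent inhibition of the NusB-NusE interaction.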

SMILES	MIC [1] [µg/mL]	MIC (Streptococcus pneumoniae) [µg/mL]	MIC (Staphylococcus aureus [2]) [µg/mL]	MIC (Acinetobacter baumannii) [µg/mL]	MIC (Staphylococcus aureus [3]) [µg/mL]	MIC (Enterococcus faecium) [µg/mL]	MIC (Pseudomonas aeruginosa) [µg/mL]	inhibition (Bacillus subtilis) [%]
C#Cc1cccc(NCc2cccc([N+](=O)[O-])c2)c1	> 256	> 256	> 256	> 256	> 256	> 256	> 256	33.1
O=[N+]([O-])c1ccc(O)c(/C=N/c2ccccc2)c1	> 256	32 (≈ 132 µM)	16 (≈ 66.1 µM)	256 (≈ 1060 µM)	4 (≈ 16.5 µM)	> 256	> 256	39.2
O=[N+]([O-])c1ccc(O)c(CNc2ccc(C(F)(F)F)cc2)c1	256 (≈ 820 µM)	16 (≈ 51.2 µM)	8 (≈ 25.6 µM)	32 (≈ 102 µM)	8 (≈ 25.6 µM)	32 (≈ 102 µM)	> 256	54.1
C#Cc1cccc(NCc2cc(OC)ccc2O)c1	> 256	8 (≈ 31.6 µM)	32 (≈ 126 µM)	> 256	64 (≈ 253 µM)	64 (≈ 253 µM)	> 256	58.3
C#Cc1cccc(NCc2cc([N+](=O)[O-])ccc2O)c1	> 256	8 (≈ 29.8 µM)	16 (≈ 59.6 µM)	128 (≈ 477 µM)	16 (≈ 59.6 µM)	16 (≈ 59.6 µM)	> 256	47.7
C#Cc1cccc(/N=C/c2cc([N+](=O)[O-])cc(Br)c2O)c1	> 256	128 (≈ 371 µM)	32 (≈ 92.7 µM)	256 (≈ 742 µM)	32 (≈ 92.7 µM)	> 256	> 256	74.1
C#Cc1ccccc1/N=C/c1cc([N+](=O)[O-])ccc1O	> 256	32 (≈ 120 µM)	16 (≈ 60.1 µM)	> 256	4 (≈ 15 µM)	> 256	> 256	71.4
O=[N+]([O-])c1ccc(O)c(CNc2cccc(O)c2)c1	> 256	128 (≈ 492 µM)	128 (≈ 492 µM)	> 256	64 (≈ 246 µM)	> 256	> 256	66.7
C#Cc1cccc(NCc2cc(C#N)ccc2O)c1	> 256	16 (≈ 64.4 µM)	32 (≈ 129 µM)	> 256	32 (≈ 129 µM)	64 (≈ 258 µM)	> 256	64.8
O=[N+]([O-])c1ccc(O)c(/C=N/C2CCCCC2)c1	> 256	16 (≈ 64.4 µM)	8 (≈ 32.2 µM)	256 (≈ 1030 µM)	4 (≈ 16.1 µM)	> 256	> 256	68.3
O=C(O)c1cccc(NCc2cc([N+](=O)[O-])ccc2O)c1	> 256	> 256	> 256	> 256	> 256	> 256	> 256	50.8
C#Cc1cccc(/N=C/c2cc([N+](=O)[O-])ccc2OC)c1	> 256	> 256	> 256	> 256	> 256	> 256	> 256	40.4
C#Cc1cccc(/N=C/c2cc(C#N)ccc2O)c1	> 256	128 (≈ 520 µM)	64 (≈ 260 µM)	> 256	32 (≈ 130 µM)	256 (≈ 1040 µM)	> 256	61.3
O=[N+]([O-])c1ccc(O)c(CNc2cccc3ccccc23)c1	> 256	16 (≈ 54.4 µM)	4 (≈ 13.6 µM)	256 (≈ 870 µM)	4 (≈ 13.6 µM)	16 (≈ 54.4 µM)	> 256	47.4
O=[N+]([O-])c1ccc(O)c(CNC2CCCCC2)c1	> 256	> 256	> 256	> 256	> 256	> 256	> 256	58.2
C#Cc1cccc(NCc2cc(C(=O)OC)ccc2O)c1	> 256	8 (≈ 28.4 µM)	16 (≈ 56.9 µM)	> 256	32 (≈ 114 µM)	32 (≈ 114 µM)	> 256	57.1
O=[N+]([O-])c1ccc(O)c(CNc2ccccc2O)c1	256 (≈ 984 µM)	64 (≈ 246 µM)	32 (≈ 123 µM)	128 (≈ 492 µM)	16 (≈ 61.5 µM)	256 (≈ 984 µM)	256 (≈ 984 µM)	81.5
C#Cc1cccc(/N=C/c2cc(OC)ccc2O)c1	> 256	> 256	> 256	128 (≈ 509 µM)	> 256	> 256	> 256	29.3
C#Cc1cccc(/N=C/c2cccc([N+](=O)[O-])c2)c1	> 256	> 256	128 (≈ 511 µM)	16 (≈ 63.9 µM)	256 (≈ 1020 µM)	> 256	> 256	24.7
O=[N+]([O-])c1ccc(O)c(CNc2ccc(Cl)cc2)c1	128 (≈ 459 µM)	16 (≈ 57.4 µM)	4 (≈ 14.4 µM)	> 256	8 (≈ 28.7 µM)	32 (≈ 115 µM)	256 (≈ 919 µM)	53.6
C#Cc1cccc(/N=C/c2cccc([N+](=O)[O-])c2O)c1	> 256	256 (≈ 961 µM)	256 (≈ 961 µM)	> 256	256 (≈ 961 µM)	256 (≈ 961 µM)	256 (≈ 961 µM)	87.7
C#Cc1cccc(/N=C/c2ccccc2O)c1	> 256	> 256	> 256	> 256	256 (≈ 1160 µM)	> 256	> 256	25.7
C#Cc1cccc(NCc2cc(F)ccc2O)c1	> 256	16 (≈ 66.3 µM)	32 (≈ 133 µM)	128 (≈ 531 µM)	32 (≈ 133 µM)	32 (≈ 133 µM)	> 256	61.8
C#Cc1cccc(/N=C/c2ccc([N+](=O)[O-])cc2O)c1	> 256	128 (≈ 481 µM)	256 (≈ 961 µM)	> 256	64 (≈ 240 µM)	> 256	> 256	46.7
CC(C)(C)c1ccc(/N=C/c2cc([N+](=O)[O-])ccc2O)cc1	> 256	128 (≈ 429 µM)	32 (≈ 107 µM)	> 256	4 (≈ 13.4 µM)	> 256	> 256	38.8
